Results taken from ChEMBL document CHEMBL4477201, “Imidazopyridine and Pyrazolopiperidine Derivatives as Novel Inhibitors of Serine Palmitoyl Transferase” (J Med Chem, 2016).
Calls of active or inactive are those of the source. No cut-off for these calls is given here.

Tests used:
[1] = Drug uptake in diet-induced obese C57Bl/6 mouse liver at 0.1 mg/kg, po qd for 4 weeks measured 6 hrs post last dose; assay type: ADME, organism-based; conditions: read-out: Drug uptake
Summary of the method: (§1)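 Male DIO mice dosed orally for 4 weeks. Sacrificed 6 h after the last dose. Compound measured in serum (ng/mL) and liver (ng/g), and the liver:serum ratio calculated.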

[2] = Drug uptake in diet-induced obese C57Bl/6 mouse serum at 25 mg/kg, po qd for 4 weeks measured 6 hrs post last dose; assay type: ADME, organism-based; conditions: read-out: Drug uptake; summary of the method: as §1
[3] = Volume of distribution at steady state in Sprague-Dawley rat at 3 mg/kg,po; assay type: ADME, organism-based; conditions: in vivo
Summary of the method: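 Male Sprague Dawley rats, fasted, single oral dose of 3 mg/kg. A parallel arm received 1 mg/kg IV. Plasma was sampled for pharmacokinetics over 0-24 hr. Steady-state volume of distribution is reported […], in mL/kg.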

[4] = Drug uptake in diet-induced obese C57Bl/6 mouse liver at 3 mg/kg, po qd for 4 weeks measured 6 hrs post last dose; assay type: ADME, organism-based; conditions: read-out: Drug uptake; summary of the method: as §1
Mus musculus [5] = experiment: Reduction in plasma C18:0 ceramide level in diet-induced obese C57BL6 mouse at 1 to 60 mg/kg administered daily through oral gavage for 28 days measured 2 hrs post last dose relative to lean control; assay type: functional, organism-based
Summary of the method: (§2)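 DIO mice dosed orally for 28 days, with myriocin as positive control and lean mice as reference. Total and C18:0 plasma ceramides measured 2 h after the final dose.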

Mus musculus [6] = experiment: Reduction in blood glucose in diet-induced obese C57BL6 mouse at 25 mg/kg, po qd for 4 weeks by oral glucose tolerance test relative to lean control; assay type: functional, organism-based
Summary of the method: (§3)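 After 4 weeks of oral dosing, DIO mice underwent an oral glucose tolerance test. Insulin and glucose AUC compared with lean mice; trend assessed by ANOVA trend analysis.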

[7] = Drug uptake in diet-induced obese C57Bl/6 mouse liver at 1 mg/kg, po qd for 4 weeks measured 6 hrs post last dose; assay type: ADME, organism-based; conditions: read-out: Drug uptake; summary of the method: as §1
Rattus norvegicus [8] = experiment: Increase in HDL level in cholic acid/cholesterol-fed Sprague-Dawley rat model of dyslipidemia administered bid through oral gavage measured after 1 week by FPLC analysis relative to vehicle-treated control; assay type: functional, organism-based
Summary of the method: (§4)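 Sprague Dawley rats fed a cholic acid/cholesterol diet for 14 days, then dosed orally BID for 7 days at five dose levels, n=6. Serum ceramides and VLDL and HDL cholesterol compared with vehicle (dose 0). Mean ± SEM; Dunnett's test, p<0.05.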

[9] = Half life in Sprague-Dawley rat at 1 mg/kg, iv; assay type: ADME, organism-based; conditions: in vivo
Summary of the method: (§5)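 Single dose to fasted male Sprague Dawley rats, IV at 1 mg/kg or oral at 3 mg/kg. Plasma levels followed to derive AUC0-24hr, Cmax, half-life, Vdss and oral bioavailability.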

[10] = Half life in Sprague-Dawley rat at 3 mg/kg,po; assay type: ADME, organism-based; conditions: in vivo; summary of the method: as §5
Mus musculus [11] = experiment: Reduction in total plasma ceramide level in diet-induced obese C57BL6 mouse administered daily through oral gavage for 28 days measured 2 hrs post last dose relative to lean control; assay type: functional, organism-based; summary of the method: as §2
[12] = Toxicity in diet-induced obese C57Bl/6 mouse assessed as decrease in food intake at 10 mg/kg, po qd for 4 weeks; assay type: organism-based; conditions: in vivo, 672 h
Summary of the method: (§6)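 Food intake monitored in DIO mice during 4 weeks of daily oral dosing.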

[13] = AUC (0 to 24 hrs) in Sprague-Dawley rat at 3 mg/kg,po; assay type: ADME, organism-based; parameters: time < 24 hr, dose 3 mg/kg, route oral; conditions: in vivo; summary of the method: as §5
[14] = Drug uptake in diet-induced obese C57Bl/6 mouse serum at 0.1 mg/kg, po qd for 4 weeks measured 6 hrs post last dose; assay type: ADME, organism-based; conditions: read-out: Drug uptake; summary of the method: as §1
Mus musculus [15] = experiment: Reduction in total plasma ceramide level in C57BL6 mouse administered through gavage after 6 hrs by mass spectrometry relative to vehicle-treated control; assay type: functional
Summary of the method: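 Normal C57bl6 mice given a single oral dose at six dose levels, n=3 per group. Plasma collected 6 h post dose. C16:0, C20:0, C22:0, C24:0 and C24:1 ceramides measured by mass spectrometry and summed; total reduction calculated versus vehicle. ED50 derived from the dose-response; mean ± SEM.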

[16] = target: T1, Serine palmitoyltransferase 1 (Homo sapiens, UniProt O15269); experiment: Inhibition of human SPT1 expressed in microsomes of HEK293 cells incubated for 1hr by LC/MS analysis
T1 sequence (O15269 whole entry): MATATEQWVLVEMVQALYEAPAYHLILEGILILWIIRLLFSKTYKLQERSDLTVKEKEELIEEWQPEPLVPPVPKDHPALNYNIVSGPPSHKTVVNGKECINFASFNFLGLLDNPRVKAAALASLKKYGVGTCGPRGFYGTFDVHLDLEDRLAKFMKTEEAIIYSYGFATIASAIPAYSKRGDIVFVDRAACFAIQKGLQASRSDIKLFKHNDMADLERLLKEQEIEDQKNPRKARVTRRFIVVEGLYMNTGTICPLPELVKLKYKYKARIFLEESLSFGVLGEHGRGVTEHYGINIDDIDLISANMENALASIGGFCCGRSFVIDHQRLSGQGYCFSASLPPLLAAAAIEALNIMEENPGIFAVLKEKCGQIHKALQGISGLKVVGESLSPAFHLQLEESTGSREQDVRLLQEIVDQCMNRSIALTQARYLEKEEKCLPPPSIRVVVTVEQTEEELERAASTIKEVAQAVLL
Summary of the method: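 SPT source was a microsomal fraction from HEK293 cells, with serine and palmitoyl coenzyme A as substrates. Formation of 3-ketodeoxysphinganine quantified by LC/MS. Inhibition determined at 10 concentrations per compound to give IC50.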

Rattus norvegicus [17] = experiment: Reduction in vLDL level in cholic acid/cholesterol-fed Sprague-Dawley rat model of dyslipidemia at 1 to 60 mg/kg administered bid through oral gavage measured after 1 week by FPLC analysis relative to vehicle-treated control; assay type: functional, organism-based; summary of the method: as §4
[18] = Ratio of drug uptake in diet-induced obese C57Bl/6 mouse liver to serum at 0.1 mg/kg, po qd for 4 weeks measured 6 hrs post last dose; assay type: ADME, organism-based; conditions: other tissue; summary of the method: as §1
[19] = target: T1, Serine palmitoyltransferase 1; experiment: (§7) Inhibition of SPT1 in human MCF7 cells assessed as suppression of 14C-serine incorporation into ceramide incubated for 2 hrs in presence of 4-HPR; assay type: cell-based
Summary of the method: (§8)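 Human MCF-7 cells incubated 2 h with a range of compound concentrations or DMSO control media. Medium contained 14C-serine plus 25 uM 4-HPR to activate SPT. 14C-serine-labeled ceramide products quantified to give EC50.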

[20] = target: T2, Serine palmitoyltransferase 1 (Homo sapiens) (UniProt O15269); experiment: as §7; assay type: cell-based; summary of the method: as §8
T2 sequence (whole entry): T1 sequence (O15269 whole entry)

[21] = Cmax in Sprague-Dawley rat at 3 mg/kg,po; assay type: ADME, organism-based; parameters: dose 3 mg/kg, route oral; conditions: in vivo; summary of the method: as §5
[22] = Ratio of drug uptake in diet-induced obese C57Bl/6 mouse liver to serum at 25 mg/kg, po qd for 4 weeks measured 6 hrs post last dose; assay type: ADME, organism-based; summary of the method: as §1
[23] = AUC (0 to 24 hrs) in Sprague-Dawley rat at 1 mg/kg, iv; assay type: ADME, organism-based; parameters: time < 24 hr, dose 1 mg/kg, route intravenous; conditions: in vivo; summary of the method: as §5
[24] = Fraction unbound in rat; assay type: ADME
[25] = Toxicity in rat assessed as induction of gastric enteropathy during 14 days toxicology study; conditions: in vivo, 336 h
[26] = Drug uptake in diet-induced obese C57Bl/6 mouse serum at 1 mg/kg, po qd for 4 weeks measured 6 hrs post last dose; assay type: ADME, organism-based; conditions: read-out: Drug uptake; summary of the method: as §1
[27] = Lipophilicity, log P of compound; assay type: physicochemical; conditions: octanol/water
[28] = Ratio of drug uptake in diet-induced obese C57Bl/6 mouse liver to serum at 10 mg/kg, po qd for 4 weeks measured 6 hrs post last dose; assay type: ADME, organism-based; summary of the method: as §1
[29] = Volume of distribution at steady state in Sprague-Dawley rat at 1 mg/kg, iv; assay type: ADME, organism-based; conditions: in vivo, read-out: Vdss; summary of the method: as §5
[30] = Dissociation constant, pKa of the compound; assay type: physicochemical
[31] = Drug uptake in diet-induced obese C57Bl/6 mouse liver at 25 mg/kg, po qd for 4 weeks measured 6 hrs post last dose; assay type: ADME, organism-based; conditions: read-out: Drug uptake; summary of the method: as §1
[32] = Ratio of drug uptake in diet-induced obese C57Bl/6 mouse liver to serum at 3 mg/kg, po qd for 4 weeks measured 6 hrs post last dose; assay type: ADME, organism-based; summary of the method: as §1
Mus musculus [33] = experiment: Reduction in serum insulin in diet-induced obese C57BL6 mouse at 25 mg/kg, po qd for 4 weeks by oral glucose tolerance test relative to lean control; assay type: functional, organism-based; summary of the method: as §3
[34] = Drug uptake in diet-induced obese C57Bl/6 mouse liver at 10 mg/kg, po qd for 4 weeks measured 6 hrs post last dose; assay type: ADME, organism-based; conditions: read-out: Drug uptake; summary of the method: as §1
[35] = Cmax in Sprague-Dawley rat at 1 mg/kg, iv; assay type: ADME, organism-based; parameters: dose 1 mg/kg, route intravenous; conditions: in vivo; summary of the method: as §5
Rattus norvegicus [36] = experiment: Reduction in total plasma ceramide level in cholic acid/cholesterol-fed Sprague-Dawley rat model of dyslipidemia at 10 to 60 mg/kg administered bid through oral gavage measured after 1 week by FPLC analysis relative to vehicle-treated control; assay type: functional, organism-based; summary of the method: as §4
[37] = Toxicity in diet-induced obese C57Bl/6 mouse assessed as decrease in food intake at 25 mg/kg, po qd for 4 weeks; assay type: organism-based; conditions: in vivo, 672 h; summary of the method: as §6
[38] = Ratio of drug uptake in diet-induced obese C57Bl/6 mouse liver to serum at 1 mg/kg, po qd for 4 weeks measured 6 hrs post last dose; assay type: ADME, organism-based; summary of the method: as §1
Mus musculus [39] = experiment: Reduction in total liver ceramide level in diet-induced obese C57BL6 mouse at 1 to 60 mg/kg administered daily through oral gavage for 28 days measured 6 hrs post last dose relative to lean control; assay type: functional, organism-based
Summary of the method: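 Liver total ceramide levels measured in DIO mice after 4 weeks of oral dosing.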

[40] = Oral bioavailability in Sprague-Dawley rat at 3 mg/kg; assay type: ADME, organism-based; conditions: in vivo; summary of the method: as §5
[41] = Drug uptake in diet-induced obese C57Bl/6 mouse serum at 3 mg/kg, po qd for 4 weeks measured 6 hrs post last dose; assay type: ADME, organism-based; conditions: read-out: Drug uptake; summary of the method: as §1
[42] = Drug uptake in diet-induced obese C57Bl/6 mouse serum at 10 mg/kg, po qd for 4 weeks measured 6 hrs post last dose; assay type: ADME, organism-based; conditions: read-out: Drug uptake; summary of the method: as §1

concentration at 6 h [1]: 26500 ng/g
concentration at 6 h [2]: 1210 ng/mL
Vdss [3]: 126 L/kg
concentration at 6 h [4]: 83800 ng/g
concentration at 6 h [7]: 61200 ng/g
half-life [9]: 5.17 h
half-life [10]: 7.65 h
AUC(0-t) at 24 h [13]: 155 ng·h/mL
concentration at 6 h [14]: 5 ng/mL
IC50 [16]: 0.0639 µM
Ratio [18]: 5292
EC50 [19]: 4.22 µM
inhibition [20]: Dose-dependent effect
Cmax [21]: 16.3 ng/mL
Kp at 6 h [22]: 99
AUC(0-t) at 24 h [23]: 190 ng·h/mL
fraction unbound [24]: 0.02
concentration at 6 h [26]: 141 ng/mL
logP [27]: 4.66
Kp at 6 h [28]: 152
Vd [29]: 8.33 L/kg
pKa [30]: 4.19
concentration at 6 h [31]: 119000 ng/g
Kp at 6 h [32]: 126
concentration at 6 h [34]: 130000 ng/g
Cmax [35]: 756 ng/mL
Kp at 6 h [38]: 434
bioavailability [40]: 33%
concentration at 6 h [41]: 665 ng/mL
concentration at 6 h [42]: 855 ng/mL
SMILES: CCCCCCC(=O)N1CCc2c(c(-c3ccc(C(C)(C)C(=O)O)cc3)nn2C)C1
Activity (Mus musculus [5]): Active
Activity (Mus musculus [6]): Active
Activity (Rattus norvegicus [8]): Dose-dependent effect
Activity (Mus musculus [11]): Dose-dependent effect
Activity [12]: Non-Toxic
Activity (Mus musculus [15]): Dose-dependent effect
ED50 (Mus musculus [15]; C57BL6, po): 8.8 mg/kg
Activity (Rattus norvegicus [17]): inactive
Activity [25]: Toxic
Activity (Mus musculus [33]): Active
Activity (Rattus norvegicus [36]): Active
Activity [37]: Toxic
Activity (Mus musculus [39]): Active
